IMP-1 inhibitor: blocks Pseudomonas aeruginosa IMP-1 metallo-beta-lactamase; AID 1556; purified IMP-1, nitrocefin hydrolysis, epi-absorbance fluorescence; 290,000 tested, 0.45% active; inhibition, % at 5.6 µM;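 active = inhibition above the mean plus 3 SD of all compounds in the same screening run, cut at about 4.5% in these data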;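 also: 0% = IMP-1 with DMSO and 100% = DMSO wells lacking enzyme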
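Assay system: purified recombinant IMP-1 beta-lactamase. Input: IMP-1 0.2 nM before substrate addition. Buffer or medium: Zinc- and detergent-supplemented HEPES buffer, pH 7.1. Schedule: 25 °C, 15 min preincubation, 25 min reaction. Signal: Epi-absorbance fluorescence, 480 nm excitation, 530 nm emission. Evaluation: percent inhibition from optical density relative to buffer-blank wells.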
CHT PAM: allosterically activates the human high affinity choline transporter | Q9GZV3 | CHT-expressing cells, membrane potential dye, choline EC20; stronger effect = higher value; LV-AA mutant CHT in HEK293 cells | B-score at 10 µM | 310,000 tested, 0.49% active | AID 488977;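 active = initial fluorescence not abnormally high and integrated response B-score, plate-corrected, over 3 SD above library mean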
CHT block: inhibitors of human choline transporter CHT; CHT-expressing cells, membrane potential dye, choline response; stronger effect = lower value; B-score at 10 µM; 310,000 tested, 0.86% active; AID 488975;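 active = B-score over 3 SD under the library average, and starting fluorescence ratio not unusually high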;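 also: choline stimulus applied at its EC90 after an EC20 pre-addition; B-score computed on integrated fluorescence ratio after choline addition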
TMEM16A act: mouse TMEM16A channel activation, primary screen; Q8BHY3; HEK293 TMEM16A/YFP-H148Q/I152L, iodide quench fluorescence; stronger effect = lower value; B-score at 10 µM; 340,000 tested, 0.3% active;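 active = fluorescence-ratio B-score plate-corrected deviation score at least 3 library SD below zero, with starting fluorescence score within 5 deviations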;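 also: channel opened by trigger with iodide after compound preincubation; score built on the fluorescence ratio of max minus min over baseline; more negative score means more quench and so TMEM16A activation or potentiation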
ANO1 block: blocks the mouse calcium-activated chloride channel TMEM16A. 310,000 tested, 1.2% active. AID 588511. HEK293 TMEM16A/YFP iodide influx fluorescence, ionomycin. Q8BHY3. normalized B-score (activity score, 25-100; higher = stronger inhibition) at 10 µM;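 active = ratio plate-corrected score three or more library SD toward inhibition, starting fluorescence score within five deviations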;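 also: score derived from kinetic fluorescence span divided by baseline fluorescence per well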
VIM-2 inh: inhibitors of Pseudomonas aeruginosa VIM-2 metallo-beta-lactamase; purified VIM-2, nitrocefin hydrolysis, epi-absorbance fluorescence; inhibition, % at 5.6 µM; 290,000 tested, 0.89% active; AID 1527;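 active = inhibition above the mean of all tested compounds plus 3 SD, cutoff set per screening run, cut at about 7.5% in these data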;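 also: red hydrolysis product quenches plate fluorescence so inhibitors raise well fluorescence; 0% = enzyme with DMSO and 100% = DMSO without enzyme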
CHT act confirm: confirmation of human choline transporter (CHT) activators; CHT-expressing cells, membrane potential dye fluorescence (FDSS); % of choline EC20–EC90 response window; HEK293 expressing CHT LV-AA mutant; choline added at its EC20; activation, % at 10 µM; 2,500 tested, 91% active; AID 504833; shares compounds with CHT PAM;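 active = primary screen active, with duplicate mean activation above negative control mean plus 3 SD, cut at about 11% in these data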
HEK293 MP dye: CHT activator counter-screen hit in parental HEK293 cells; shares compounds with CHT PAM; membrane potential dye fluorescence (FDSS); measured after EC20 choline addition; ratio readout change at 10 µM, hits read low; 2,500 tested, 62% active;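 active = duplicate-averaged ratio beyond 3 SD from buffer wells, up or down, though filed actives are nearly all decreases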
Active calls of the source: *; i = inactive; / = no result shown. A selection: hits, their analogues and other compounds. The true share with any hit is near 3.4%.

SMILES	IMP-1 inhibitor	CHT PAM	CHT block	TMEM16A act	ANO1 block	VIM-2 inh	CHT act confirm	HEK293 MP dye
CCC1CCc2sc(C(=O)NCC(c3ccc(OC)cc3)N3CCCC3)cc2C1 (configuration not stated)	/	i	i	i	i	/	22*	i
CC(=O)N1CCN(c2cc(N3CCCC3)c(F)cc2[N+](=O)[O-])CC1	-5	i	i	i	i	-2	/	/
CCn1cc(C(=O)OCc2ccc(F)cc2)c(=O)c2ccc(C)nc21	-3	8*	i	i	i	3	56*	-87*
CCOc1ccc(CCNC(=O)CCn2nc(C)c3c(C)n(-c4ccccc4)nc3c2=O)cc1	-3	i	i	i	i	-1	/	/
COc1ccc(NS(=O)(=O)c2cccc(-c3nnc4n3CCCCC4)c2)cc1	-4	i	i	i	i	-2	18*	i
COc1ccccc1NC(=O)CSc1nc2c(sc3ccccc32)c(=O)n1CCN(C)C	-1	i	i	i	i	3	/	/
O=C(CSc1nnc(CNC(=O)c2ccco2)o1)Nc1ccc(Br)cc1	0	i	i	i	i	0	/	/
CCn1cc(C(=O)OCC(=O)Nc2c(C)n(C)n(-c3ccccc3)c2=O)c(=O)c2ccc(C)nc21	-5	11*	i	i	i	-1	78*	-72*
Cc1ccc(NC(=O)CN2CCOCC2)cc1C	2	i	i	i	i	1	/	/
CCc1nn(C(C)C(=O)NCc2cccc(Cl)c2)c(=O)c2cc3occc3n12 (configuration not stated)	1	i	i	i	i	0	/	/
CCCN(CC(=O)Nc1ccccc1C)C(=O)c1cccc(S(=O)(=O)N2CCc3ccccc3C2)c1	-3	6.9*	i	i	i	-3	6	i
COc1ccc(-c2nc(CN3CCC(C(=O)N4CCc5ccccc54)CC3)c(C)o2)cc1OC	4	i	i	i	i	2	39*	-38*
Cc1cc(C)n2nc(C(=O)N/N=C/c3cn(C)nc3C)nc2n1	-3	i	i	i	i	-3	48*	-30*
C[n+]1ccccc1/C=C/c1ccc(F)c(F)c1	-2	8.3*	i	i	i	-1	58*	-65*
CC(=O)N1CCN(c2ccccc2NC(=O)COc2cc(C)ccc2C(C)C)CC1	-4	10*	i	i	i	-4	44*	i
CC1(C)CC(N2CCCC2)=CC(=[N+]2CCCC2)C1	1	8.6*	i	i	i	-2	58*	-34*
c1ccc(-c2c[n+]3c(n2-c2ccccc2)SCC3)cc1	-2	6.6*	i	i	i	-3	49*	-33*
CC1(C)CC1C(=O)Nc1ccc([N+](=O)[O-])cc1Br (configuration not stated)	-3	i	i	i	i	-5	/	/
CCCN1CCN(CCCNC(=O)C(CC)n2nc(C)c3sc4ccccc4c3c2=O)CC1 (configuration not stated)	-3	i	i	i	i	1	/	/
C(=N\NC1=NCCN1)/c1ccncc1	-3	6.4*	i	i	i	-1	54*	-54*
O=C1Nc2ccccc2S/C1=C\C(=O)N1CCCC1	-1	i	i	/	i	-2	/	/
CCCCN(CCCNC(=O)C1CCN(C(=O)c2cc3sccc3n2C)CC1)Cc1ccccc1	-3	10*	i	i	i	-1	60*	-29*
Brc1cc2ccccc2[n+](Cc2ccccc2)c1	/	7*	i	i	i	/	76*	-67*
CCON1C(=O)CN(C(=O)OC)C1c1ccc(Cl)cc1Cl (configuration not stated)	-6	i	i	i	i	-4	2	i
COC(=O)C1=C(C)N(Cc2ccccc2)C(=NCc2cccc(C(F)(F)F)c2)N[C@H]1c1cccc(F)c1	-4	i	i	i	i	-2	/	/
SMILES	IMP-1 inhibitor	CHT PAM	CHT block	TMEM16A act	ANO1 block	VIM-2 inh	CHT act confirm	HEK293 MP dye
CN(C)C=NCCn1c(N2CCOCC2)nc2c1c(=O)n(C)c(=O)n2C	1	14*	i	i	i	4	68*	-70*
COc1ccc(NC(=O)c2cc([N+](=O)[O-])ccc2N2CCN(C)CC2)cc1	0	8.4*	i	i	i	0	52*	-64*
CC(/C=N/n1c(-c2cccnc2)n[nH]c1=S)=C\c1ccccc1	-2	i	i	i	i	6	/	/
O=C(NCCCN1CCCC1=O)Nc1ccc([N+](=O)[O-])cc1	-1	i	i	/	i	-1	/	/
Cc1cc(/C=N/n2cnnc2)c(C)n1-c1ccc(Cl)cc1	-6	i	i	i	i	1	/	/
COCCN(C(=O)CCC(=O)Nc1cc(C)on1)C(C(=O)NC1CCCC1)c1ccc(C(C)C)cc1 (configuration not stated)	-1	i	i	i	i	2	/	/
CCCCNC(=NCc1cccc(C(F)(F)F)c1)Nc1ccccc1	-3	12*	i	i	i	-1	18*	i
CCOC(=O)[C@H]1[C@H]2COc3ccccc3[C@@H]2N2C(=O)CN(Cc3ccc(C)cc3)C(=O)[C@@]12C	/	/	/	i	/	/	/	/
Cc1ccc(NC(=S)Nc2cccc3cnccc23)cc1	0	i	i	i	i	4	/	/
Cc1ccn2cc(-c3cccc([N+](=O)[O-])c3)nc2c1	-1	i	i	i	i	-1	39*	-46*
O=C(c1ccccc1F)n1c2c(c3ccccc31)CCCC2	-3	i	i	i	i	-1	/	/
COc1ccccc1NC(=O)C1CCCN(S(=O)(=O)c2ccccc2)C1 (configuration not stated)	-2	i	i	i	i	-2	/	/
CCCc1cc(=O)oc2c(C)c(OCC(=O)NCCCN3CCOCC3)ccc12	-3	i	i	i	i	5	/	/
COc1cccc(/C=C/C(=O)OCC(=O)Nc2nnc(-c3ccccc3)o2)c1	/	i	i	i	i	/	/	/
Cc1cc(Br)ccc1NC(=O)CN(C)C(=O)CSCc1ccccc1	/	i	i	i	i	/	/	/
